Fewer inactive variants are shown than the library holds.
B1: tRNA (parent)
chain: GUUCCGUUGGCGUAAUGGUAACGCGUCUCCCUCCUAAGGAGAAGACUGCGGGUUCGAGUCCCGUACGGAACG

Variants of: B1
Assay: yeast fitness relative to wild type (ratio to wild type); higher = fitter; tRNA-Arg(CCU), competitive growth, 37 C, YPD
Procedure, shortened: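 Variants of the tRNA-Arg(CCU) gene, chemically synthesised with a 3% per-site mutation rate at 69 sites, were placed at the native genomic locus in Saccharomyces cerevisiae. The pooled strains were competed in YPD at 37°C for 24 hours in six parallel replicates. Gene amplicons from the start population and from each end population were read by 100-nucleotide paired-end sequencing. Darwinian fitness relative to wild type came from changes in genotype frequencies; genotypes needed ≥ 100 starting reads, and estimates < 0.5 were set to 0.5.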

Variant | yeast fitness
GUUCCGUAGGCGUAAUAGUAAUGUGUCCCCCUCCUAAGGAGAAGACUGCGGGUGCGCGUCCUGUACGGAACG [U8A G17A C22U C24U U28C U54G A57C C62U] | ≤ 0.5
GUUCCGUAGGCGUAAUAGUAACGUGUCUCCCUCCUAAGGAGAAGACUGCGGGUUCGAGUCCCGUACGGAACG [U8A G17A C24U] | 0.95
GUUCCGUAGGCGUAAUAGUAACGCGUCUCCUUUUUAAGGAGAAGAGUGCGGGUUCGAGUCCAGUACGGAACG [U8A G17A C31U C33U C34U C46G C62A] | ≤ 0.5
GUUCCGUAGGCGUAAUAGCAACGCGUCUCCCUCCUAAGGAGAAGACUGCGGGUUCGAGUCCCGUACGGAACG [U8A G17A U19C] | 0.586
GUUCCGUAGGCGUAAUGAUAACGCGUCUCCCUCCUAAGGAGAAGACUGCGGGUUCGAGUCCCGUACGGAACG [U8A G18A] | 0.578
GUUCCGUAGGCGUAAUGAUAACGCGUCUCACACCGAAGGAGAAGACUGCGGGUUCGAGUCCCGUCCGGAACG [U8A G18A C30A U32A U35G A65C] | ≤ 0.5
GUUCCGUAGGCGUAAUGAUAACGCGUCUCGCUCCUAAGGCGAAGACCGCGGAUUCGAGUCCCGUACGGAACG [U8A G18A C30G A40C U47C G52A] | ≤ 0.5
GUUCCGUAGGCGUAAUGAUAACGCGUCUCCCUCUUAAGGAGCAGACUGCGGGUUCGAGUCCCGUACGGAACG [U8A G18A C34U A42C] | ≤ 0.5
GUUCCGUAGGCGUAAUGAUAACGCGUCUCCCUCCUAAGGACAAGACUGCGGGUUCGGGUCCCGUACGGAACG [U8A G18A G41C A57G] | ≤ 0.5
GUUCCGUAGGCGUAAUGAUAACGCGUCUCCCUCCUAAGGAGAAGACUGCGGGUUCGAGUCCCGUACUGCACG [U8A G18A G67U A69C] | ≤ 0.5
GUUCCGUAGGCGUAAUGAUAACGCGUCUCCCCCCUAAGGAGAAGACUGCGGGUUCGAGUCCCGUACGGAACG [U8A G18A U32C] | ≤ 0.5
GUUCCGUAGGCGUAAUGCUAACGAGUCUUCCCCCUAAGGAGAAGACUGCGGGUUCGAGUCCCGUACGGAACG [U8A G18C C24A C29U U32C] | ≤ 0.5
GUUCCGUAGGCGUAAUGCUAACGAGUCUCCCCCCUAAGGAGAAGACUGCGGGUUCGAGUCCCGUACGGAACG [U8A G18C C24A U32C] | 0.607
GUUCCGUAGGCGUAAUGCUAACGAGUCUCCCCCCUAAGGAGAAGACUGCGGGUUCGAGUCCCGUACGGUACG [U8A G18C C24A U32C A69U] | 0.565
GUUCCGUAGGCGUAAUGCUAACGAGUCUCCCCCCUAAGGAGAAGACUGCGGGUUCGAGUCCCGCGCGGAACG [U8A G18C C24A U32C U64C A65G] | ≤ 0.5
GUUCCGUAGGCGUAAUGCUAACGCGUUUCCCUCCUAAGGAGAAGACUGCGGGUUCGAGUCCCGUCCGGAACG [U8A G18C C27U A65C] | ≤ 0.5
GUUCCGUAGGCGUAAUGCUAACGCGUUUCCCUCCUAAGGAGAAGACUGCGCGUUAGAGUCCUGUUCGGUACG [U8A G18C C27U G51C C55A C62U A65U A69U] | 0.647
GUUCCGUAGGCGUAAUGCUAACGCGUUUCCCCCCUAAGGAGAAGACUGCGGGUUCGAGUCCCGUAGGGAUCG [U8A G18C C27U U32C C66G A70U] | ≤ 0.5
GUUCCGUAGGCGUAAUGCUAACGCCUCUCCCUCCUAAGGAGAAGACUGCGGGUUCGAGUCCCGUACGGAACG [U8A G18C G25C] | ≤ 0.5

Variant | yeast fitness
GUUCCGUAGGCGUAAUGCUAACGCCUCUCCCUCCUAAGGAGAAGACUGCGGGUUCGUGUUACGUACGGAACG [U8A G18C G25C A57U C60U C61A] | ≤ 0.5
GUUCCGUAGGCGUAAUGCUAACGCGUCUCCCUCCUAAGGAAAAGACUGCGGGUUCGAGUCCCGUACGGAACG [U8A G18C G41A] | ≤ 0.5
GUUCCGUAGGCGUAAUGGUAACACGUCUCCCUCCUAAGGAGAAGACUGCGGGUUCGAGUCCCGUACGGAACG [U8A G23A] | 0.597
GUUCCGUAGGCGUAAUGGUAACCCGUCUCCCUCCUAAGGAGAAGACUGCGGGUUCGAGUCUCGUACGGAACG [U8A G23C C61U] | 0.575
GUUCCGUAGGCGUAAUGGUAACCCGUCUCCCUCCUAAGGAGAAGACUGCGCGUUCGAGUCCGGUACGGAACG [U8A G23C G51C C62G] | 0.727
GUUCCGUAGGCGUAAUGGUAACGCAUCUCCCUCCUAAGGCGAAGAUUGCGGGUUCGAGUCCCGUACGGAACG [U8A G25A A40C C46U] | 0.598
GUUCCGUAGGCGUAAUGGUAACGCAUCUGCCUCCUACGGAGAAGACUGCGGGUUCGAGUCCCGUUCGGAACG [U8A G25A C29G A37C A65U] | ≤ 0.5
GUUCCGUAGGCGUAAUGGUAACGCAACUCCCUCCUAAGGAGCAGACUGCGGGUUCGAGUCCCGUACGGAACG [U8A G25A U26A A42C] | ≤ 0.5
GUUCCGUAGGCGUAAUGGUAACGCCUCUCCCUCCUACGGAGAAGACUGCGGGUUCGAGUCCCGUACGGAACG [U8A G25C A37C] | ≤ 0.5
GUUCCGUAGGCGUAAUGGUAACGCCUCUCCCUCCUACGGAGAAGACUGCGGGUUCGAGUCCCGUCCGGAACG [U8A G25C A37C A65C] | ≤ 0.5
GUUCCGUAGGCGUAAUGGUAACGCCUCUCCCUCCUACGGAGAAGACUGCGGGUUCGAGUCCCGUAUGGAACG [U8A G25C A37C C66U] | ≤ 0.5
GUUCCGUAGGCGUAAUGGUAACGCCUCUCCCUCCAAAGGAGAAGACUGCGGGUUCGAGUCCCGUACGGAACG [U8A G25C U35A] | ≤ 0.5
GUUCCGUAGGCGUAAUGGUAACGCGUCUCCCUCCUAAAGAGAAGACUGCGGGUUCGAGUCCCGUACGGAACG [U8A G38A] | 0.652
GUUCCGUAGGCGUAAUGGUAACGCGUCUCCCUCCUAAAGCGAAGACUGUGGGUCCGAGUGCCGUACGGAACG [U8A G38A A40C C49U U54C C60G] | ≤ 0.5
GUUCCGUAGGCGUAAUGGUAACGCGUCUCCCUCCUAAGCAGAAGACUGCGGGUUCGAGUCCCGUACGGACCG [U8A G39C A70C] | 0.751
GUUCCGUAGGCGUAAUGGUAACGCGUCUCCCUCCUAAGGAAAAGACUGCGGGUUCGAGUCCCGUACGGUACG [U8A G41A A69U] | ≤ 0.5
GUUCCGUAGGCGUAAUGGUAACGCGUCUCCCUCCUAAGGAGAAAACUGCGGGUUCGAGUCCCGCAAGGAACG [U8A G44A U64C C66A] | ≤ 0.5
GUUCCGUAGGCGUAAUGGUAACGCGUCUCCCUCCUAAGGAGAACACUGCGGGUUCGUGUCCCGUACGGAACG [U8A G44C A57U] | ≤ 0.5

Reference: the RNAGym collection of RNA variant scans (doi:10.1126/science.aae0568)
